Experimental data of several laboratories.
Target: Lymphokine-activated killer T-cell-originated protein kinase (PBK, Homo sapiens, UniProt Q96KB5)
Residues used in one study (Q96KB5 1-322): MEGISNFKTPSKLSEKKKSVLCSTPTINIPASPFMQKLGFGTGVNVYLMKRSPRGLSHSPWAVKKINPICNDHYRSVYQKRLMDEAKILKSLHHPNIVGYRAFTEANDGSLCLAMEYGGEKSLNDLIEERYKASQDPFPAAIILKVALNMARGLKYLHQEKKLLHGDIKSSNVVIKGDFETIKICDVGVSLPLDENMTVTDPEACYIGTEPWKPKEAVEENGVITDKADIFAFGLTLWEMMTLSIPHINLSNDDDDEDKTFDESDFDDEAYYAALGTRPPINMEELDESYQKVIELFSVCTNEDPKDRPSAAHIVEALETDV

| Structure (SMILES) | assay | setting | quantity | result |
| --- | --- | --- | --- | --- |
| CC(C)(O)[C@H]1CC[C@H](Nc2ccc3ncc(-c4cccc(C(F)(F)F)c4)n3n2)CC1 | enzyme activity, inhibitor | 1 µM | remaining activity | 87.2% |
| CC/C(=N\NC(=O)NCc1cccc(O)c1)c1ccc(O)c(C)c1O | enzyme activity, inhibitor | 0.1 µM | inhibition | -7.3% |
| Cn1c2c(c3ccccc31)C(C#N)C(C)(C)NC2=O (centres unmarked) | thermal stability, DSF | 10 µM | ΔTm | -0.8 °C |
| CC(C)(C)c1nc(-c2cccc(NS(=O)(=O)c3c(F)cccc3F)c2F)c(-c2ccnc(N)n2)s1 | enzyme activity, inhibitor, radiometric | 1 µM | remaining activity | 99% |
| N#CCCc1ccc2c(c1)-c1[nH]c3ccc([N+](=O)[O-])cc3c1CC(=O)N2 | cell-free assay | 0.5 µM | remaining signal | 95.4% |
| Cc1sc(C(=O)NC2COC2)cc1-n1cc(NC(=O)Nc2c(F)cccc2Cl)cn1 | enzyme activity, inhibitor | 10 µM | remaining activity | 88.5% |
| CC(C)(C)c1nc2c(s1)c1nc(N)ncc1c1ccc(NS(=O)(=O)c3c(F)cccc3F)c(F)c12 | enzyme activity, inhibitor, radiometric | 1 µM | remaining activity | 92% |
| Cn1c2c(Cl)c(Cl)ccc2c2cc(N)[nH]c(=O)c21 | thermal stability, DSF | 10 µM | ΔTm | 0.6 °C |
| O=C(Nc1cnn(-c2csc(C(=O)NC3COC3)c2)c1)Nc1c(F)cccc1Cl | enzyme activity, inhibitor | 5 µM | remaining activity | 98.2% |
| CCN1CCC2(CC1)NC(=O)c1c(c3ccc(Cl)c(Cl)c3n1C)C2C#N (racemic) | thermal stability, DSF | 10 µM | ΔTm | -0.3 °C |
| O=C1Nc2ccc(Cl)cc2C1=Cc1cc(Cl)c(O)c(Cl)c1 | cell-free assay | 0.5 µM | remaining signal | 86.1% |
